Laboratory results reported in ChEMBL document CHEMBL1138220, “Synthesis and characterization of a novel liver-targeted prodrug of cytosine-1-beta-D-arabinofuranoside monophosphate for the treatment of hepatocellular carcinoma” (J Med Chem, 2006).
In brackets after ≈: the same amount, converted by molar mass.

Legend:
[1] = Stability in phosphate buffer at pH 7.4 at 37 degC at 100 uM after 72 hrs; type: physicochemical; settings: for remaining at 72 h, 100 µM: phosphate buffer, pH 7.4, read-out: Stability
In short: (§1)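 Prodrug at 100 µM in 10 mM phosphate buffer pH 7.4, held at 37 °C. Intact prodrug was quantified by C18 HPLC at 270 nm and expressed as % remaining at 24 h or 72 h.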

[2] = Stability in phosphate buffer at pH 7.4 at 37 degC at 100 uM after 24 hrs; type: physicochemical; settings: for remaining at 24 h, 100 µM: phosphate buffer, pH 7.4, read-out: Stability; in short: as §1
[3] = Aqueous solubility in phosphate buffer at pH 7.4; type: physicochemical
In short: (§2)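 Each prodrug was dissolved at 10 mg/mL (pyridyl prodrugs at 200 mg/mL) in 100 mM citrate buffer pH 4.0 or 100 mM phosphate pH 7.4. Samples were sonicated 20 min, held ~10 min at room temperature, filtered through 0.45 µm, diluted 1:100 or 1:10000 in DMSO, then quantified by C18 HPLC (acetonitrile gradient, 40 °C, 270 nm).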

[4] = Aqueous solubility in citrate buffer at pH 4; type: physicochemical; in short: as §2
[5] = tested on: Liver; assay: Ratio of AUC for araCTP level in liver to bone marrow of Swiss Webster mouse; type: functional
[6] = tested on: Liver; assay: Distribution of araCTP in Swiss Webster mouse liver at 100 mg/kg, ip measured as AUC (0-4h); type: ADME, organism-based; set-up: time < 5 hr, dose 100 mg/kg, route intraperitoneal; settings: in vivo, 5 h
In short: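 Nonfasted male Swiss Webster mice were dosed i.p. at a molar equivalent of 100 mg/kg araC. Livers were taken at set times up to 4 h, snap-frozen, homogenized in 3 volumes of 10% PCA, centrifuged and neutralized with KOH/KHCO₃. AraCTP was measured and reported as AUC 0-4 h (nmol·h/g).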

[7] = tested on: Bone marrow; assay: Distribution of araCTP in Swiss Webster mouse bone marrow at 100 mg/kg, ip measured as AUC (0-4h); type: ADME, organism-based; set-up: time < 5 hr, dose 100 mg/kg, route intraperitoneal; settings: in vivo, 5 h
In short: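 Male Swiss Webster mice were given i.p. prodrug at a molar equivalent of 100 mg/kg araC. Bone marrow cell pellets collected up to 4 h were extracted with 12 volumes of 3% PCA, centrifuged 10 min and neutralized to pH 7-8 with KOH/KHCO₃. AraCTP was expressed as AUC 0-4 h; the lower limit of quantitation was 3 nmol·h/g.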

[8] = tested on: Liver; assay: Ratio of AUC for araCTP level in liver to plasma of Swiss Webster mouse; type: functional
[9] = phosphate buffer, read-out: Solubility
[10] = citrate buffer, read-out: Solubility

Nc1ccn([C@@H]2O[C@H](COP3(=O)OCC[C@H](c4ccc(Br)cc4)O3)[C@@H](O)[C@@H]2O)c(=O)n1 (some centres not stated)
remaining at 72 h, 100 µM [1]: 4% | remaining at 24 h, 100 µM [2]: 9%

COC(=O)c1ccc([C@H]2CCOP(=O)(OC[C@H]3O[C@@H](n4ccc(N)nc4=O)[C@@H](O)[C@@H]3O)O2)cc1 (some centres not stated)
remaining at 72 h, 100 µM [1]: 61% | solubility [3, 9]: 5700 µg/mL (≈ 11.5 mM) | remaining at 24 h, 100 µM [2]: 84% | solubility [4, 10]: 7400 µg/mL (≈ 14.9 mM)

Nc1ccn([C@@H]2O[C@H](CO)[C@@H](O)[C@@H]2O)c(=O)n1 [CYTARABINE]
Ratio AUC [5]: <0.42 | AUC [6]: < 19.2 nmol·h/g | AUC [7]: 46 nmol/g | Ratio AUC [8]: <0.16

Nc1ccn([C@@H]2O[C@H](COP3(=O)OCC[C@H](c4cc(Cl)cc(Cl)c4)O3)[C@@H](O)[C@@H]2O)c(=O)n1 (some centres not stated)
remaining at 72 h, 100 µM [1]: 76% | solubility [3, 9]: 500 µg/mL (≈ 0.984 mM) | remaining at 24 h, 100 µM [2]: 82% | solubility [4, 10]: 1100 µg/mL (≈ 2.16 mM)

Nc1ccn([C@@H]2O[C@H](COP3(=O)OCC[C@H](c4cccnc4)O3)[C@@H](O)[C@@H]2O)c(=O)n1 (some centres not stated)
remaining at 72 h, 100 µM [1]: 83% | solubility [3, 9]: 176000 µg/mL (≈ 400 mM) | remaining at 24 h, 100 µM [2]: 99% | solubility [4, 10]: 172000 µg/mL (≈ 391 mM)

Nc1ccn([C@@H]2O[C@H](COP3(=O)OCC[C@H](c4ccc(Cl)cc4)O3)[C@@H](O)[C@@H]2O)c(=O)n1 (some centres not stated)
remaining at 72 h, 100 µM [1]: 4% | remaining at 24 h, 100 µM [2]: 5%

Nc1ccn([C@@H]2O[C@H](COP3(=O)OCC[C@H](c4ccncc4)O3)[C@@H](O)[C@@H]2O)c(=O)n1 (stereo in doubt; 10i)
Stability ([1]; buffer, pH 7.4, 72 h, 100 µM, 72 h): 90% | solubility ([3]; buffer): > 200000 µg/mL | Stability ([2]; buffer, pH 7.4, 24 h, 100 µM, 24 h): 92% | solubility ([4]; buffer): > 200000 µg/mL

COC(=O)c1cccc([C@H]2CCOP(=O)(OC[C@H]3O[C@@H](n4ccc(N)nc4=O)[C@@H](O)[C@@H]3O)O2)c1 (some centres not stated)
remaining at 72 h, 100 µM [1]: 23% | solubility [3, 9]: 7200 µg/mL (≈ 14.5 mM) | remaining at 24 h, 100 µM [2]: 60% | solubility [4, 10]: 10300 µg/mL (≈ 20.7 mM)

Nc1ccn([C@@H]2O[C@H](COP3(=O)OCC[C@@H](c4ccncc4)O3)[C@@H](O)[C@@H]2O)c(=O)n1 (some centres not stated)
remaining at 72 h, 100 µM [1]: > 95% | solubility [3, 9]: 7100 µg/mL (≈ 16.1 mM) | remaining at 24 h, 100 µM [2]: > 99% | Ratio AUC [5]: >12 | solubility [4, 10]: 23900 µg/mL (≈ 54.3 mM) | AUC [6]: 148.8 nmol·h/g | AUC [7]: < 12 nmol/g | Ratio AUC [8]: 19.6

Nc1ccn([C@@H]2O[C@H](COP3(=O)OCC[C@H](c4cccc(Cl)c4)O3)[C@@H](O)[C@@H]2O)c(=O)n1 (some centres not stated)
remaining at 72 h, 100 µM [1]: 21% | solubility [3, 9]: 1700 µg/mL (≈ 3.59 mM) | remaining at 24 h, 100 µM [2]: 63% | solubility [4, 10]: 3700 µg/mL (≈ 7.81 mM)

Nc1ccn([C@@H]2O[C@H](COP3(=O)OCC[C@H](c4ccncc4)O3)[C@@H](O)[C@@H]2O)c(=O)n1 (stereo in doubt; 19R)
remaining at 72 h, 100 µM [1]: > 97% | solubility ([3]; buffer): 16700 µg/mL (≈ 37.9 mM) | remaining at 24 h, 100 µM [2]: > 99% | Ratio AUC [5]: >7 | solubility ([4]; buffer): 37900 µg/mL (≈ 86.1 mM) | AUC [6]: 68 nmol·h/g | AUC [7]: < 12 nmol/g | Ratio AUC [8]: 19.4

Nc1ccn([C@@H]2O[C@H](COP3(=O)OCC[C@H](c4ccc(F)c(Cl)c4)O3)[C@@H](O)[C@@H]2O)c(=O)n1 (some centres not stated)
remaining at 72 h, 100 µM [1]: 52% | solubility [3, 9]: 3200 µg/mL (≈ 6.51 mM) | remaining at 24 h, 100 µM [2]: 74% | solubility [4, 10]: 6700 µg/mL (≈ 13.6 mM)
